Shown are actives, neighbours in structure and some others; about 3.1% of the full set was active somewhere.
UHRF1 MBD2 ctr: UHRF1 methyl-DNA binding inhibition; inhibition, % at 4.4 µM; Q96T88; 370,000 compounds, 0.75% hits; UHRF1 binding to methylated oligo, TR-FRET; in the data active = inhibition above about 21%;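 also: UHRF1 SRA domain binding a hemimethylated CpG hairpin DNA probe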
CSN deneddyl inh: inhibitors of human CSN-mediated cullin deneddylation. Purified CSN, SCF-Nedd8-OG deneddylation, fluorescence polarization. Q92905. inhibition, % at 12.5 µM. 360,000 compounds, 0.38% hits. AID 651999;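 active = pattern-corrected inhibition above about 35%, with an unprinted fluorescence ratio check between 0.5 and 1.5, limit read from the data, passing the limit was not always enough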
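Assay system: HEK293T-derived human Csn5 enzyme; quantity: 0.24 nM enzyme; medium: Tris/NaCl/DTT buffer, pH 7.5; also added: substrate SCFSkp2-Nedd8OG, 10 nM; doses: 12.5 µM compound; schedule: 90 min reaction at room temperature; signal: FP; read-out: % inhibition of substrate cleavage by Csn5; benchmarks: substrate-only high control, full reaction low control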
ATG4B inh: blocks human ATG4B protease cleavage of LC3 substrate; 340,000 compounds, 0.51% hits; inhibition, % at 8.33 µM; ATG4B cleavage of LC3-PLA2, NBD-HPC fluorescence, 1 h; Q9Y4P1; AID 504462; in the data active = inhibition above about 40%
MBD2 DNA inh: blocks human MBD2 binding to methylated DNA; Q9UBB5; TR-FRET, MBD2 binding to methylated oligonucleotide; inhibition, % at 4.4 µM; 370,000 compounds, 0.31% hits; in the data active = inhibition above about 13%
Target sequence (Q9UBB5 whole entry, looked up): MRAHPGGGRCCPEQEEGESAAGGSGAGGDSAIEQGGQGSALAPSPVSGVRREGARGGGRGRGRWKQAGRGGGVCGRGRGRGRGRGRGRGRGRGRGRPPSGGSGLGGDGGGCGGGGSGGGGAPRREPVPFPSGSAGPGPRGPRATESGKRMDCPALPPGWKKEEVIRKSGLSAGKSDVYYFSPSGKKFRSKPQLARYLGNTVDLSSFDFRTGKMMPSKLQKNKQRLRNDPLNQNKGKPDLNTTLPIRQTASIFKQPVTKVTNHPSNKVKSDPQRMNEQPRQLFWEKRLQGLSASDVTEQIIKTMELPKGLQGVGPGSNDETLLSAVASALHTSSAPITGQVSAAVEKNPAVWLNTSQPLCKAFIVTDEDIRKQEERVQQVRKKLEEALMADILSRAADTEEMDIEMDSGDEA
rCAG RNA binder: binds r(CAG) RNA repeats; r(CAG) RNA repeat, TO-PRO-1 dye displacement fluorescence; inhibition, % at 3 µM; 370,000 compounds, 1.3% hits;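 active = inhibition above the plate cutoff, the mean of all test compounds on that plate plus 3 SD, cut at about 35% in these data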;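 also: higher means more dye released from RNA so lower well fluorescence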
LEDGF integ inh: blocks HIV-1 LEDGF/p75-dependent DNA integration; TR-FRET IN-LEDGF/p75 DNA integration, Eu/Cy5; inhibition, % at 3.7 µM; 370,000 compounds, 0.64% hits; AID 743269;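 active = inhibition above the screen-wide mean plus 3 SD, cut at about 13% in these data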;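 also: signal is the Cy5 over europium emission ratio at 671 and 618 nm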
rCAG bind conf: r(CAG) RNA repeat binding, confirmation; inhibition, % at 3 µM; shares compounds with rCAG RNA binder; TO-PRO-1 dye displacement fluorescence; 4,300 compounds, 70% hits;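 active = inhibition above a per-plate cutoff, the mean inhibition of sample wells plus 3 SD, cut at about 35% in these data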;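 also: loss of TO-PRO-1 fluorescence as compound displaces dye from 1x1 AA loop RNA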
dCAG dye counter: DNA CAG dye complex inhibition counter-screen; inhibition, % at 3 µM; 4,300 compounds, 94% hits; d(CAG) DNA oligo TO-PRO-1 dye displacement, fluorescence; shares compounds with rCAG RNA binder;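 active = inhibition above its plate's cutoff, the mean test-well inhibition plus 3 SD, cut at about 4.8% in these data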;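 also: hits displace the dye from DNA and so lower well fluorescence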
A number is an active result; 0 = inactive; - = no result shown.

SMILES	UHRF1 MBD2 ctr	CSN deneddyl inh	ATG4B inh	MBD2 DNA inh	rCAG RNA binder	LEDGF integ inh	rCAG bind conf	dCAG dye counter
O=C(O)c1ccc(NC(=O)c2cccc(S(=O)(=O)Nc3ccc(C(=O)O)cc3)c2)cc1	0	0	0	0	0	0	-	-
CCCC1CCC2(CCC(=O)N2CCSc2ccccc2)CC1 (stereo unspecified)	0	-	-	0	0	0	-	-
COc1ccc(C=Nn2c(-c3ccccc3F)n[nH]c2=S)cc1OCc1ccccc1	0	-	-	0	50	0	42	10
CCCCOc1cccc(C(=O)Nc2ccc(S(=O)(=O)Nc3nnc(CC)s3)cc2)c1	0	0	0	0	80	0	73	37
CCc1nnc(NS(=O)(=O)c2ccc(NC(=O)c3cccc([N+](=O)[O-])c3)cc2)s1	0	0	0	0	45	0	0	4.9
CCCCC[C@H](C)N1C[C@H](COCc2ccccc2)Oc2cc(N3CC[C@H](O)C3)ccc2S1(=O)=O	0	0	-	0	0	0	-	-
COC(=O)c1cccc(Cn2c(Cl)c(/C=N/Nc3ccccc3C)sc2=O)c1	0	0	0	0	0	0	-	-
COC(=O)C1=C(CSc2nc3c(cc2C#N)CN(C)CC3)OC(N)=C(C#N)C1c1ccc(F)cc1 (stereo unspecified)	0	0	0	0	50	0	0	16
COC(=O)C1=C(C)N(Cc2cccc(C(F)(F)F)c2)C(=NCc2ccc3c(c2)OCO3)NC1c1ccc(F)cc1 (stereo unspecified)	0	-	-	0	0	0	-	-
O=C(Nc1ccccc1)Nc1nc2ncccn2c1-c1ccc(F)cc1	0	-	-	0	0	0	-	-
COc1cccc(OCC(=O)NNC(=S)Nc2ccc(Cl)cc2Cl)c1	0	0	0	0	57	0	47	15
CCNC(=S)NNC(=O)c1cc(-c2cccnc2)nc2ccccc12	0	0	0	0	0	0	-	-
FC(F)(F)c1ccccc1Cc1c(-c2ccc(Cl)cc2)nc2ccc(Cl)cn12	0	0	-	0	50	0	0	7.7
Clc1ccccc1OCCN1CCC(Cc2ccccc2)CC1	0	0	0	0	0	0	-	-
COc1cc(/C=C2/C(=O)N(c3cccc(Br)c3)N=C2C)cc(OC)c1O	0	0	0	0	0	0	-	-
O=C(CSc1nc2c(c(=O)[nH]1)CCCC2)N1CCOCC1	0	-	-	0	0	0	-	-
Cc1oc2c(cc(NS(=O)(=O)c3cccs3)c3ccccc32)c1C(=O)OC(C)C	0	0	0	0	37	0	0	9.5
Fc1ccc(-c2nc3c(Cl)cc(C(F)(F)F)cn3c2Cc2cccc(Cl)c2)cc1	0	0	-	0	38	0	0	4.6
CCC(C)[C@@H](C(=O)OC)N(Cc1cn(Cc2ccccc2)nn1)S(=O)(=O)c1ccccc1Br (stereo partly specified)	0	-	-	0	0	0	-	-
C=CC(=O)NC1CCCCN(CC)C1=O (stereo unspecified)	0	-	-	0	0	0	-	-
Cc1ccc(CNC(=O)O[C@H]2CC[C@@]34CCCN3C(=O)CCC[C@H]4[C@H]2C)cc1	0	-	-	0	-	0	-	-
COc1ccccc1C(=O)NC1CCCCN(Cc2cccc(F)c2)C1=O (stereo unspecified)	0	-	-	0	0	0	-	-
N#Cc1ccc(-c2nc3ccc(Br)cn3c2Cc2ccsc2)cc1	0	0	-	0	0	0	-	-
O=C(COc1ccc(F)cc1Cl)Nc1ccc(S(=O)(=O)Nc2nccs2)cc1	0	0	0	0	43.4	0	39.9	13.0
O=C(NC1=C(Nc2ccc(Cl)cc2)C(=O)c2ccccc2C1=O)c1ccccc1	0	0	0	0	0	0	-	-
SMILES	UHRF1 MBD2 ctr	CSN deneddyl inh	ATG4B inh	MBD2 DNA inh	rCAG RNA binder	LEDGF integ inh	rCAG bind conf	dCAG dye counter
COC(=O)c1ccc(N2NC(=O)/C(=C/c3cc(OC)c(O)c(OC)c3)C2=O)cc1	0	0	0	0	41.7	0	0	4.6
O=C1CCC[C@H]2C[C@H](NCc3cccc(I)c3)CC[C@]23CCCN13	0	-	-	0	-	0	-	-
CCCCCCCCCC[n+]1cccc2c3ccccc3ccc21	0	0	0	0	0	0	-	-
COc1ccc(OC)c(/C=C2\SC(=S)N(NS(=O)(=O)c3ccccc3)C2=O)c1	0	0	0	0	87	0	67	30
COc1ccc(CN2C[C@]3(C=C4CCCCC4n4c(=O)n(-c5ccccc5)c(=O)n43)N=C2NC(=O)c2ccccc2)c(OC)c1 (stereo partly specified)	0	-	-	0	52	0	50	21
C[C@H](CO)N1C[C@H](C)[C@H](CN(C)Cc2ccc(C(=O)O)cc2)OCc2ccccc2-c2c(n(C)c3ccccc23)C1=O	0	0	-	0	47.6	0	49.5	13.9
O=C(c1cncnc1)N1CCC(n2nnc3ncccc32)CC1	0	-	-	0	0	0	-	-
FC(F)(F)c1ccc2c(c1)C1C=CCC1C(c1ccncc1)N2 (stereo unspecified)	0	0	0	0	44.1	0	0	0
COC(=O)C1C(O)=C(C=Nc2ccccc2)C(=O)CC1(C)C (stereo unspecified)	0	0	0	0	0	0	-	-
CCOC(=O)CC1=NN(c2ccccc2)C(=O)C1	0	0	0	0	38	0	0	5.0
CCS(=O)(=O)C1=NN2C(=N)/C(=C\c3ccc(OCCOc4cccc(OC)c4)c(OC)c3)C(=O)N=C2S1	0	0	0	0	49	0	91	76
CCC(C)c1ccc(OCC(=O)Nc2cccc(C(=O)Nc3ccc(C(=O)O)cc3)c2)cc1 (stereo unspecified)	0	0	0	0	75	0	75	39
CCC[C@H]1[C@@H](NC(=O)c2cccnc2)CC[C@@]23CCCN2C(=O)CCC[C@@H]13	0	-	-	0	-	0	-	-
O=C(NNC(=O)c1cc(-c2ccco2)nc2ccccc12)c1ccccc1	0	0	0	0	0	0	-	-
CCc1nnc(NS(=O)(=O)c2ccc(N/C=C\C(=O)c3cccc4ccccc34)cc2)s1	0	0	0	0	81.0	0	81.8	53.6
Cc1cccc(OCC(=O)Nc2ccc(S(=O)(=O)Nc3onc(C)c3C)cc2)c1C	0	0	0	0	41.0	0	0	6.5
Cc1ccccc1Cn1cc(CN2[C@@H](CC(C)C)COc3cccc(F)c3S2(=O)=O)nn1	0	-	-	0	0	0	-	-
N=c1c(C(=O)NC2CCCCC2)cc2c(=O)n3ccccc3nc2n1Cc1ccco1	0	0	0	0	0	0	-	-
COc1ccc(-n2cc(COC(=O)NCCc3ccccc3)nn2)cc1	0	-	-	0	0	0	-	-
O=C(O)COc1ccccc1/C=N/Nc1ccc(S(=O)(=O)Nc2ccc(Cl)cc2)cc1[N+](=O)[O-]	0	0	0	0	84	0	91	70
O=C1CC(c2ccccc2)=NN1c1nc(-c2ccccc2)cs1	0	0	0	0	65	0	0	15
